# EphB4 ephrin blk: blocks human EphB4 binding to ephrin-B2; EphB4 LBD / TNYL-RAW-Alexa532 peptide, fluorescence polarization; inhibition, % at 7 µM; hit rate 0.15% among 97,000;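 active = inhibition above the screen-wide mean inhibition plus 3 SD, cut at about 15% in these data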;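 note: 0% = DMSO wells and 100% = excess unlabeled TNYL-RAW peptide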
# Target sequence (P54760 whole entry, looked up, the tested form may be a part): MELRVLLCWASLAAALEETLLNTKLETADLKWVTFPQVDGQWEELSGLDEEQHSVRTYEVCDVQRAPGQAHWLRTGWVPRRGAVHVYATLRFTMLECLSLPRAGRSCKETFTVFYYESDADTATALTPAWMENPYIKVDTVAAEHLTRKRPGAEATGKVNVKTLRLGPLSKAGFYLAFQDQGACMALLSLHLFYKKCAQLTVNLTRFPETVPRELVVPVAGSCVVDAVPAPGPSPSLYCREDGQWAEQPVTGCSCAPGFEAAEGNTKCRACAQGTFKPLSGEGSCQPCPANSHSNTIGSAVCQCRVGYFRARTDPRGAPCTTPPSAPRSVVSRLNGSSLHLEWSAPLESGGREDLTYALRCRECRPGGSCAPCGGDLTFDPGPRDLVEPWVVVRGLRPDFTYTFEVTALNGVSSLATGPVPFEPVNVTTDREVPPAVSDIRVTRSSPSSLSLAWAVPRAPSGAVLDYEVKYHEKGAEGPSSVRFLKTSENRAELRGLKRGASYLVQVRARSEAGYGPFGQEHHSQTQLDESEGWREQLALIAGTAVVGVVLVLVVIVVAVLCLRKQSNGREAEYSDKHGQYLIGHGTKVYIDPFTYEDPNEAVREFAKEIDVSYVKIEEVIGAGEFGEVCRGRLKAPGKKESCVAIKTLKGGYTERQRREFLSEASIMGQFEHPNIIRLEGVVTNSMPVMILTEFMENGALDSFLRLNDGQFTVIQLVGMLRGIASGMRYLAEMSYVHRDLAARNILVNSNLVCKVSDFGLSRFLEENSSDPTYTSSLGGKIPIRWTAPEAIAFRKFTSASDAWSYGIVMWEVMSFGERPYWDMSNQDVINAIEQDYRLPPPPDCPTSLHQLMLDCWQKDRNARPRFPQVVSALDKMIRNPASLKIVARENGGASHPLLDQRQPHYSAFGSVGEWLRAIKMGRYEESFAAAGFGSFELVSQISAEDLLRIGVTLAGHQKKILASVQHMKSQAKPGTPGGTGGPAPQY
# E coli WT exp: E. coli BW25113 growth inhibition, expanded screen; OD600 absorbance; growth inhibition, % at 100 µM; hit rate 0.15% among 98,000;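 active = growth inhibition above about 50% at one test dose, limit read from the data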;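 note: growth measured after 20 h incubation at 37 °C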
# PostGolgi ctrl: yeast control strain growth, post-Golgi counter-screen; efflux-deficient yeast background strain, growth absorbance A615, 16 h; inhibition, % at 10 µM; hit rate 5% among 98,000
# Ecoli tolC: E. coli tolC mutant growth inhibition; E. coli BW25113 tolC mutant growth, OD615; growth inhibition, % at 10 µM (by protocol); hit rate 2.2% among 65,000; AID 573;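 active = growth inhibition at or above a cutoff equal to the mean over every tested compound plus 3 SD, cut at about 60% in these data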;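 note: growth measured after 20 h incubation at 37 °C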
#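 Assay system: tolC-deleted E. coli BW25113. Medium: kanamycin-containing LB broth (50 µg/mL). Dosing: 10 µM final, single dose. Timing: bacterial growth with compound for 20 h at 37 °C. Detection: A615 absorbance measurement. Read-out basis: growth inhibition in percent.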
# PostGolgi yeast: growth inhibition of a yeast mutant, post-Golgi transport screen. inhibition, % at 10 µM. post-Golgi transport phenotypic cell assay. hit rate 0.9% among 98,000;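 note: yeast cells grown in 1536-well plates; yeast grown about 18 h at 30C before absorbance read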
# Active calls of the source: *; x = no result given. In the library only some 6% were active in any assay of this set; here they are far more common. Cut-off read from the data, not from the text of the source, unless noted: active = inhibition above about 30%; inactive = the rest.
SMILES,EphB4 ephrin blk,E coli WT exp,PostGolgi ctrl,Ecoli tolC,PostGolgi yeast
COc1ccc(Br)cc1C(=O)Nc1cc(C)cc(C)c1,4,-2,17,x,9
COc1ccc(-c2cc(C(=O)O)c3c(C)nn(-c4ccccn4)c3n2)cc1,6,3,8,x,16
N#Cc1c(-c2ccc(Cl)cc2)ccn2nc(C3CCCCC3)nc12,0,-9,7,x,2
CCCN(CCC)c1nc(N)nc(-c2cc(Cl)ccc2OC)n1,-4,-12,56*,x,9
COC(=O)c1[nH]c2ccc(C)cc2c1NS(=O)(=O)c1ccc(F)c(C)c1,2,3,15,96*,-8
COc1cccc(/C=N/n2c(C)nc3ccccc3c2=O)c1O,1,-3,18,-14,-19
COCCCNc1nc2ccccc2nc1NS(=O)(=O)c1cccs1,3,2,16,8,13
Cc1ccc(NCc2nc3ccccc3n2C)cc1,-5,12,34*,8,-1
Cc1cc(Cl)ccc1OC(C)C(=O)Nc1ccc(S(=O)(=O)Nc2cnc3ccccc3n2)cc1 (centres undefined),6,8,35*,x,27
Cc1c(Cl)cccc1N(CC(=O)NC1CCCCC1)S(C)(=O)=O,x,0,13,-7,0
COC(=O)CCC(=O)N1CCc2cc(S(=O)(=O)N3CCN(c4ccccc4Cl)CC3)ccc21,-1,2,8,8,-3
Fc1ccc(-c2cc3nc4c(c(N5CCOCC5)n3n2)CCCC4)cc1,0,0,57*,49,19
CN(CC(=O)NC(c1ccccc1)c1ccccc1)Cc1nc2ccccc2c(=O)[nH]1,2,0,1,x,-4
CN(C)c1oc(-c2ccccc2Cl)nc1P(=O)(c1ccccc1)c1ccccc1,-2,0,7,x,31*
O=C(Nc1ccc(Br)cc1)c1ccc(CSC2=NCCS2)cc1,-4,-10,34*,x,2
O=C(Nc1nnc(C2CC2)o1)c1ccc(S(=O)(=O)N2CCCc3ccccc32)cc1,x,6,3,100*,33*
O=C(CN(Cc1ccccc1F)C(=O)Cn1nnc(-c2cccs2)n1)NCC1CCCO1 (centres undefined),-7,-5,18,-2,1
CCCN(CCC)CCCNC(=O)c1cc2cc3ccc(OC)cc3nc2o1,6,-3,40*,-2,5
Cc1cc(OCc2nn[nH]n2)c2c(C)c(Cc3ccccc3)c(=O)oc2c1,-3,1,32*,37,-3
CCSc1nc2c(c(=O)n1Cc1ccccc1)SC(C)C2 (centres undefined),-3,-2,33*,40,1
Cc1cc(C)c(O)c(-c2cc(C(=O)Nc3ccc(S(=O)(=O)N4CCOCC4)cc3)[nH]n2)c1,-4,-10,4,91*,0
c1ccc(CCCNc2ncnc3nc[nH]c23)cc1,x,7,17,1,-1
CN(C)S(=O)(=O)Oc1ccsc1C(=O)Nc1ccccc1Cl,4,-2,15,x,4
CCCc1cc(NCCN2CCOCC2)n2c(nc3ccccc32)c1C#N,x,x,x,8,x
O=C(NC1CCN(C(=O)N2CCOCC2)CC1)c1ccccc1,2,8,34*,-12,2
SMILES,EphB4 ephrin blk,E coli WT exp,PostGolgi ctrl,Ecoli tolC,PostGolgi yeast
O=C(COc1ccc(-c2ccccc2)cc1)N1CCN(S(=O)(=O)Cc2ccccc2)CC1,-6,-7,8,x,0
Cn1nc(C(F)(F)F)c2cc(NC(=O)OCc3ccc(C(C)(C)C)cc3)sc21,6,-4,38*,x,-5
CCCCc1ccc(Nc2ncnc3nc[nH]c23)cc1,-2,-1,60*,39,-6
CC1CN(C(=O)N2c3ccccc3Sc3ccccc32)C(C)CC1=O (centres undefined),6,-7,37*,43,-1
CN1CC(=O)NC1=NC(=O)c1ccc(Cl)c(S(=O)(=O)N2CCCCCC2)c1,0,3,23,17,-6
CC1CCN(c2nc3ccc(C(=O)N4CCN(Cc5ccc6c(c5)OCO6)CC4)cc3s2)CC1,-7,-18,41*,x,10
CC(C)NC(=O)c1ccc2c(=O)n(C3CCCC3)c(=S)[nH]c2c1,3,-5,-5,-11,3
Clc1ccc(OCCCc2nc(-c3ccncc3)no2)c(Cl)c1,1,16,95*,x,92*
Cn1cc([N+](=O)[O-])c(C(=O)Nc2cc(Oc3cccnc3)cc([N+](=O)[O-])c2)n1,-5,2,21,x,3
COc1ccc(C(c2c[nH]c3ccccc23)c2c[nH]c3ccccc23)cc1O,-3,2,54*,x,-2
O=S1(=O)C=C(Sc2nc3ccccc3s2)c2ccccc21,x,7,31*,22,89*
O=C(NCc1cccnc1)c1nnc(Cc2ccc(F)cc2)o1,x,-3,40*,-11,8
O=C(c1ccc(Cl)cc1)N1CCN(c2nc(N3CCCCC3)nc(N3CCCCC3)n2)CC1,x,x,x,12,x
Cc1ccc(S(=O)(=O)N=Nc2c(O)[nH]c3ccccc23)cc1,-3,11,8,x,-7
Cc1ccc(SCC(=O)N2c3ccccc3Sc3ccccc32)cc1,2,-22,17,x,-7
Cc1cccc2nc(C(F)(F)F)nc(=O)n12,8,2,6,-5,5
N#Cc1cc2c(nc1SCc1cccnc1)CCCCC2,1,-2,63*,51,44*
O=C(Cn1cnc2c(cnn2-c2ccc(Cl)cc2)c1=O)NCC1CCCO1 (centres undefined),7,-5,1,-17,-15
CC1(C)Cc2c(sc3c2c(=N)n(Cc2ccco2)c(=O)n3Cc2ccc(F)cc2)CO1,x,-8,64*,25,14
CCC(=O)c1ccc(N2CCN(C(=O)c3ccc(Br)cc3)CC2)c(F)c1,-1,-8,25,-4,62*
Cc1ccc(Cn2c(SCC(C)C)nc3c2c(=O)[nH]c(=O)n3C)cc1,-2,-9,11,x,-7
O=C(CC1(O)C(=O)Nc2ccccc21)c1ccc(-n2cccc2)cc1 (centres undefined),8,7,31*,-2,-4
CC1=CC(C)(C)N(S(=O)(=O)c2ccc(C)cc2)c2ccccc21,5,-10,32*,x,-7
O=C1CC(N2CCC(O)(c3ccc(Cl)cc3)CC2)C(=O)N1Cc1ccc(N2CCCC2=O)cc1 (centres undefined),-8,7,2,15,7
CN(c1ccccc1C(=O)Nc1ccccc1C(=O)NCc1ccco1)S(C)(=O)=O,15*,-4,0,-9,1
SMILES,EphB4 ephrin blk,E coli WT exp,PostGolgi ctrl,Ecoli tolC,PostGolgi yeast
CCOC(=O)c1ccccc1NC(=O)c1ccc(F)cc1,-9,2,8,x,-6
CCC1CCCCN1CCNC(=O)CCS(=O)(=O)c1ccc(Br)cc1 (centres undefined),1,x,x,x,x
Cc1cc(NC(=O)COC(=O)C(Nc2ccc(C(F)(F)F)cc2Cl)C(C)C)no1 (centres undefined),9,1,59*,91*,3
COc1ccc2nc(NC(=O)C3CCN(S(=O)(=O)c4cccs4)CC3)sc2c1,-6,-11,37*,x,2
COc1ccc(C(C)=O)cc1CSc1nnc(-c2ccc(Cl)cc2)n1-c1ccccc1,5,-4,26,x,-7
COC(=O)C1=C(N)Oc2cc(C)[nH]c(=O)c2C1c1cccnc1 (centres undefined),-6,-2,5,x,-9
Cc1ccsc1C1C=C(c2cccc(Br)c2)Nc2ncnn21 (centres undefined),-8,-18,37*,8,12
CCOC(=O)c1c(NC(=O)CSc2nnc(C)s2)sc2c1CCC(C)C2 (centres undefined),3,x,x,x,x
Cc1ccc(Nc2nc3c(c(=O)[nH]c(=O)n3C)n2Cc2ccc(F)cc2)cc1,-9,x,x,x,x

# Screens deposited in PubChem BioAssay by several laboratories.
